Test [1] is described as follows: HUVEC growth inhibition – cell-based, human, primary screen (AID 575;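 active = viability at or below 30% in both replicate assays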;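 note: 100% = median of untreated cell wells with 0.1% DMSO on each plate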). To be noted: HUVEC proliferation, CellTiter-Glo luminescence, 72 h; at 10 µM; stronger effect = lower value. The gist of the method:
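material = primary HUVEC, no more than 12 passages | input = 1250 cells per well | controls = vehicle and MePR control wells | measured by = CTG luminescence | times = 72 h compound incubation | format = collagen-coated 384-well format | read-out = % viability vs DMSO wells | doses = single 10 µM dose, 0.1% DMSO, from 5x medium stock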
Background: Cellular ATP, detected with luciferase, serves as a proxy for viable cell number.

The nature of test [2]: H69AR cell proliferation blockers – human, duplicate replicates, primary screen (AID 580).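 Note: 100% = mean luminescence of untreated wells and 0% = no signal.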 The settings on record: H69AR lung tumor cells viability, ATP luminescence, 72 h; at 10 µM; stronger effect = lower value.
Test [3] is described as follows: MRP1 drug-resistance reversers in H69AR cells – cell-based, doxorubicin co-treatment, pilot screen (AID 601;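 active = viability loss from added drug above about 55%, and viability with drug at most 40%, in both replicates, limit read from the data, passing the limit was not always enough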). The settings on record: CellTiter-Glo, 72 h, at 10 µM; for differential viability (reversal): stronger effect = higher value.
The nature of test [4]: yeast transport mutant growth inhibition pilot in 384-well plates, post-Golgi transport modulator project (AID 636; in the data active = inhibition above about 31%). The settings on record: absorbance 615 nm, about 18 h, stronger effect = higher value.
A short description of test [5]: growth suppression of yeast trafficking mutant, preliminary HTS, modulators of trafficking downstream of Golgi apparatus project, 1536-format plate, OD 615 nm (AID 637; in the data active = inhibition above about 30%). The settings on record: yeast transport mutant growth, absorbance 615 nm, 18 h; stronger effect = higher value.
The mark [6] stands for this setting: H69AR cells + 2 uM doxorubicin, measured here: viability with 2 uM doxorubicin, stronger effect = lower value.
The mark [7] stands for this setting: H69AR cells, compound alone cytotoxicity.

The structures appear in SMILES notation. Activity calls are given as the source filed them.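 Rule for the calls, unless noted: active = viability at or under a set limit in both replicates, limit being median viability minus 3 SD (cut at about 48% in these data, passing the limit was not always enough); inconclusive = at or under the limit in just one replicate; inactive = at or above the limit in both replicates.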

The viability is a read-out of living cells in per cent, often relative to untreated cells. What is called inhibition is the drop in the measured response relative to a control, in per cent. As for `O=C(Cc1ccccc1)Nc1ccc(CN2CCOCC2)cc1`, the viability is 105% (inactive) in test [1], 97.3% (inactive) in test [2], 91.2% in test [3] (setting [6]) and 97.3% in test [3] (setting [7]). Further, the differential viability (reversal) in test [3] (H69AR cells + 2 uM doxorubicin) is 6.05% (inactive). Further, the figures for the inhibition in test [4] and in test [5] were -4.67% (inactive) and -2.38% (inactive), respectively.

Take `COCC(=O)Nc1sc2c(c1C(=O)OC)CCC(C)C2` (stereo not drawn): the viability in test [1] is 88.4% (inactive); in test [2], 94.8% (inactive); in test [3] (setting [6]), 90.3%; in test [3] (setting [7]) it was 94.8%. Also, the differential viability (reversal) in test [3] (H69AR cells + 2 uM doxorubicin) was 4.53% (inactive). In addition, the inhibition is -2.76% (inactive) in test [4] and 5.08% (inactive) in test [5].

In the case of `O=C(CSc1nnc(-c2ccccc2)o1)N1CCN(c2ccccc2)CC1`, the viability is 89.9% (inactive) in test [1], 98.3% (inactive) in test [2], 94.8% in test [3] (setting [6]) and 98.3% in test [3] (setting [7]). Also, the differential viability (reversal) in test [3] (H69AR cells + 2 uM doxorubicin) is 3.54% (inactive). The inhibition in test [4] was -4.53% (inactive); in test [5], 1.75% (inactive).

`COc1cccc(C(=O)Nc2ccc(NC(=O)C(C)(C)C)cn2)c1`: the viability in test [1] was 96% (inactive); in test [2] it was 76.2% (inactive); in test [3] (setting [6]), 73.5%; in test [3] (setting [7]), 76.2%. Further, in test [3] (H69AR cells + 2 uM doxorubicin), the differential viability (reversal) is 2.62% (inactive). For the same compound, the results for the inhibition in test [4] and in test [5] were 2.34% (inactive) and -0.48% (inactive), respectively.

Take `CCN(CC(=O)NC(=O)NCc1ccco1)Cc1nc2ccccc2c(=O)[nH]1`: the viability in test [1] is 86.5% (inactive); in test [2] it was 79.7% (inactive); in test [3] (setting [6]), 77.3%; in test [3] (setting [7]) it was 79.7%. For the same compound, the differential viability (reversal) in test [3] (H69AR cells + 2 uM doxorubicin) was 2.42% (inactive). Moreover, the inhibition in test [4] is -0.78% (inactive); in test [5], 1.43% (inactive).

In the case of `CC(=O)Nc1ccc(NC(=O)c2ccccc2N(C)S(C)(=O)=O)cc1`, the viability in test [1] is 101% (inactive); in test [2], 94.9% (inactive); in test [3] (setting [6]) it was 91.7%; in test [3] (setting [7]), 94.9%. Moreover, the differential viability (reversal) in test [3] (H69AR cells + 2 uM doxorubicin) is 3.22% (inactive). Also, the results for the inhibition in test [4] and in test [5] were -6.71% (inactive) and -0.79% (inactive), respectively.

For `Cc1ccc2c(COn3nnc4ccc(S(=O)(=O)N(C)C)cc43)cc(=O)oc2c1C`, the viability was 79.5% (inactive) in test [1], 72.1% (inactive) in test [2], 75.6% in test [3] (setting [6]) and 72.1% in test [3] (setting [7]). The differential viability (reversal) in test [3] (H69AR cells + 2 uM doxorubicin) is -3.53% (inactive). For the same compound, the inhibition in test [4] is -1.04% (inactive); in test [5], 2.7% (inactive).

`Cc1cccc2c1nc(-c1ccccc1)n1cnnc21`: the viability in test [1] was 92.3% (inactive); in test [2], 86.7% (inactive); in test [3] (setting [6]), 95.3%; in test [3] (setting [7]) it was 86.7%. For the same compound, the differential viability (reversal) in test [3] (H69AR cells + 2 uM doxorubicin) is -8.59% (inactive). Moreover, the inhibition in test [4] is 1.2% (inactive); in test [5] it was -6.19% (inactive).

For `Cn1c(=O)[nH]c(=O)c2c1nc(NC1CCCCC1)n2CC(=O)NC1CCCCC1`, the viability in test [1] is 99.5% (inactive); in test [2] it was 94.7% (inactive); in test [3] (setting [6]) it was 80.1%; in test [3] (setting [7]), 94.7%. Besides, the differential viability (reversal) in test [3] (H69AR cells + 2 uM doxorubicin) was 14.6% (inactive). Also, the inhibition is -7.6% (inactive) in test [4] and 5.87% (inactive) in test [5].

For the compound `O=c1oc(-c2ccco2)nc2ccccc12`, the viability in test [1] was 92.6% (inactive); in test [2], 91% (inactive); in test [3] (setting [6]), 86.2%; in test [3] (setting [7]), 91%. The differential viability (reversal) in test [3] (H69AR cells + 2 uM doxorubicin) was 4.72% (inactive). The inhibition was -0.78% (inactive) in test [4] and -2.22% (inactive) in test [5].

As to `Cc1ccc(NC(=O)CC2Nc3ccccc3NC2=O)cc1Cl` (stereo not drawn), the viability in test [1] is 10.1% (active); in test [2], 27.8% (active); in test [3] (setting [6]) it was 44.9%; in test [3] (setting [7]), 27.8%. Also, the differential viability (reversal) in test [3] (H69AR cells + 2 uM doxorubicin) is -17.1% (inactive). Further, the results for the inhibition in test [4] and in test [5] were -1.17% (inactive) and -3.49% (inactive), respectively.

Take `COc1ccc(S(=O)(=O)Nc2ccc3c(c2)OCO3)cc1Cl`: the viability is 12.9% (active) in test [1], 87.3% (inactive) in test [2], 82% in test [3] (setting [6]) and 87.3% in test [3] (setting [7]). The differential viability (reversal) in test [3] (H69AR cells + 2 uM doxorubicin) was 5.36% (inactive). Also, the inhibition in test [4] is -6.67% (inactive); in test [5] it was 12.1% (inactive).

With `Cc1cc(C)n(S(=O)(=O)c2cc(C(=O)O)c(Cl)cc2Cl)n1`, the viability in test [1] was 102% (inactive); in test [2], 82.6% (inactive); in test [3] (setting [6]), 92.8%; in test [3] (setting [7]) it was 82.6%. For the same compound, in test [3] (H69AR cells + 2 uM doxorubicin), the differential viability (reversal) is -10.2% (inactive). In addition, the inhibition in test [4] was -3.47% (inactive); in test [5], 4.29% (inactive).

With `CN1CCN(C(=O)c2ccccc2N(Cc2ccccc2)S(C)(=O)=O)CC1`, the viability in test [1] was 93.3% (inactive); in test [2], 91.6% (inactive); in test [3] (setting [6]), 84.9%; in test [3] (setting [7]), 91.6%. Also, the differential viability (reversal) in test [3] (H69AR cells + 2 uM doxorubicin) is 6.72% (inactive). The inhibition in test [4] is -6.1% (inactive); in test [5] it was -6.35% (inactive).

On to `C=CCn1c(=O)c(C(=O)Nc2ccccc2C(=O)OCC)c(O)c2ccccc21`, for which the viability was 84.3% (inactive) in test [1], 33% (active) in test [2], 60% in test [3] (setting [6]) and 33% in test [3] (setting [7]). Moreover, in test [3] (H69AR cells + 2 uM doxorubicin), the differential viability (reversal) is -26.9% (inactive). For the same compound, the inhibition in test [4] is -7.2% (inactive); in test [5], 6.83% (inactive).

As to `O=C(Nc1ccccc1)N(Cc1cccnc1)Cc1ccco1`, the viability is 86.1% (inactive) in test [1], 96.8% (inactive) in test [2], 84.1% in test [3] (setting [6]) and 96.8% in test [3] (setting [7]). Further, in test [3] (H69AR cells + 2 uM doxorubicin), the differential viability (reversal) is 12.7% (inactive). For the same compound, the inhibition in test [4] is -4.74% (inactive); in test [5], 1.75% (inactive).

Turning to `C/C(=N\O)c1ccc2c3c([nH]c2c1)CCCC3`, the viability was 25.3% (active) in test [1], 88.1% (inactive) in test [2], 96.8% in test [3] (setting [6]) and 88.1% in test [3] (setting [7]). In addition, in test [3] (H69AR cells + 2 uM doxorubicin), the differential viability (reversal) was -8.65% (inactive). Further, the inhibition in test [4] was -3.77% (inactive); in test [5] it was -0.16% (inactive).

Turning to `CCOC(=O)c1cccc(NC(=O)CCn2nnc3ccccc32)c1`, the viability was 89.9% (inactive) in test [1], 98.6% (inactive) in test [2], 88.9% in test [3] (setting [6]) and 98.6% in test [3] (setting [7]). Further, the differential viability (reversal) in test [3] (H69AR cells + 2 uM doxorubicin) was 9.72% (inactive). Further, the inhibition in test [4] is -2.5% (inactive); in test [5], 0.48% (inactive).

As for `O=C1CC(Cc2ccccc2)C(=O)N1CCc1ccc2c(c1)OCO2` (stereo not drawn), the viability in test [1] was 97.7% (inactive); in test [2] it was 102% (inactive); in test [3] (setting [6]) it was 97.7%; in test [3] (setting [7]), 102%. In addition, the differential viability (reversal) in test [3] (H69AR cells + 2 uM doxorubicin) was 4.62% (inactive). In addition, the inhibition in test [4] is -5.32% (inactive); in test [5], 3.65% (inactive).

The record behind these values is PubChem BioAssay.
